Series [1] has as its system HepG2. Put plainly: Cytotoxicity against human HepG2 cells assessed as cell viability at 50 uM incubated for 72 hrs by MTT spectrophotometric analysis relative to control. The series is classed as functional. Particulars: read-out: Activity. The method in brief:
(§1)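 HepG2 or rat H9c2 cells in DMEM with FBS, seeded at 10,000 cells/well. Treated 24 h later for 72 h, with 0.1% DMSO vehicle and 1% Triton X-100 as controls. MTT added (3 mg/mL solution) for 2 h at 37 °C, then cells lysed in isopropanol/0.1 M HCl/5% Triton X-100. Read at 570 nm minus 690 nm. Viability expressed as % of vehicle; IC50 derived where reached. At least four independent experiments.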

In series [2] the test system is Mycobacterium tuberculosis. The experiment in a line: Antimycobacterial activity against XDR clinical isolate Mycobacterium tuberculosis PRAHA 1 assessed as inhibition of mycobacterial growth measured after 14 to 21 days of incubation by Sulas semisynthetic medium based assay. As to conditions: time 14-21 day. The series is classed as functional. The method in brief:
(§2)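 Clinical MDR/XDR M. tuberculosis isolates were tested by the Sula's semisynthetic medium micromethod. Compounds in DMSO at 1000 to 0.5 μmol/L, in twofold-type steps. Incubation at 37 °C, read at 14 and 21 days. MIC99 is the lowest concentration inhibiting >99% of growth. Drug resistance or susceptibility of each isolate is to amikacin, clofazimine, gentamicin, ofloxacin, streptomycin and the others listed.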

Series [3] concerns HepG2. Put plainly: Cytotoxicity against human HepG2 cells assessed as cell viability incubated for 72 hrs by MTT spectrophotometric analysis. The series is classed as functional, cell-based. As to conditions: HepG2, 72 h. The method, boiled down:
as §1

Series [4] has as its system Mycobacterium tuberculosis. The experiment in a line: Antitubercular activity against Mycobacterium tuberculosis CNCTC My 331/88 (H37Rv) assessed as inhibition of bacterial growth measured after 21 days of incubation by Sulas semisynthetic medium based assay. Particulars: 504 h, time 21 day. The format is functional. The method in brief: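 Micromethod MIC in Sula's semisynthetic medium. MIC is the lowest concentration inhibiting >99% of the mycobacterial population. Isoniazid was the standard drug.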

The test system of series [5] is Mycobacterium tuberculosis. The experiment in a line: Antimycobacterial activity against MDR clinical isolate Mycobacterium tuberculosis PRAHA 1 assessed as inhibition of mycobacterial growth measured after 14 to 21 days of incubation by Sulas semisynthetic medium based assay. The format is functional. As to conditions: time 14-21 day. The method in brief:
as §2

For the next series, the system named is Pseudomonas aeruginosa. Put plainly: Antibacterial activity against multidrug-resistant Pseudomonas aeruginosa A1245 assessed as inhibition of bacterial growth incubated for 24 to 48 hrs by microdilution broth method. The series is classed as functional, organism-based. Particulars: time 24-48 hrs. The method, boiled down:
(§3)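 Clinical isolates, stored at −70 °C, were passaged twice on Mueller-Hinton agar. Broth microdilution in Mueller-Hinton broth, pH 7.4, with twofold serial dilutions. DMSO was at most 1% final. Inoculum 1.5 × 10⁸ CFU/mL suspension. MIC is 95% growth inhibition, read after 24 and 48 h at 36 °C.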

The subject of series [6] is Mycobacterium tuberculosis. The experiment in a line: Antimycobacterial activity against XDR clinical isolate Mycobacterium tuberculosis 9449/2007 assessed as inhibition of mycobacterial growth measured after 14 to 21 days of incubation by Sulas semisynthetic medium based assay. The series is classed as functional. Particulars: time 14-21 day. The method in brief: as §2

A further series deals with Staphylococcus aureus. Put plainly: Antibacterial activity against Staphylococcus aureus C1947 assessed as inhibition of bacterial growth incubated for 24 to 48 hrs by microdilution broth method. The format is functional, organism-based. As to conditions: time 24-48 hrs. The method in brief: (§4)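 Clinical isolates kept at –70 °C and subcultured twice on Mueller-Hinton agar, using the second subculture. Broth microdilution in Mueller-Hinton broth at pH 7.4 with two-fold serial compound dilutions and DMSO ≤1% final. Inoculum was 10 μL of a 1.5 × 10⁸ CFU/mL suspension. Incubated at 36 °C ± 1 °C and read at 24 h and 48 h. MIC taken as 95% growth inhibition.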
On the technique in general: In broth dilution the organism is exposed to a series of concentrations in liquid medium.

Series [7] has as its system Mycobacterium tuberculosis. Put plainly: Antimycobacterial activity against XDR clinical isolate Mycobacterium tuberculosis 234/2005 assessed as inhibition of mycobacterial growth measured after 14 to 21 days of incubation by Sulas semisynthetic medium based assay. The format is functional. Particulars: time 14-21 day. The method in brief:
as §2

The next series concerns H9c2. Put plainly: Cytotoxicity against rat H9c2 cells assessed as cell viability at 50 uM incubated for 72 hrs by MTT spectrophotometric analysis relative to control. The series is classed as functional. As to conditions: read-out: Activity. The method in brief:
as §1

Series [8] concerns HepG2. The experiment in a line: Cytotoxicity against human HepG2 cells incubated for 24 hrs by MTT assay. The format is functional, cell-based. As to conditions: HepG2, 24 h. The method, boiled down: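 HepG2 cells in DMEM with 10% FBS, seeded at 15 × 10³ cells/well and attached overnight. Exposed for 24 h to serial dilutions prepared from DMSO stocks, final DMSO ≤1%. Then given fresh medium with 0.5 mg/mL MTT for 1 h at 37 °C. Formazan dissolved in DMSO and read at 570 nm. IC50 from 4-parameter nonlinear regression; three independent experiments in triplicate, mean ± SD.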

In the next series the test system is Klebsiella pneumoniae. The experiment in a line: Antibacterial activity against ESBL positive Klebsiella pneumoniae C1914 assessed as inhibition of bacterial growth incubated for 24 to 48 hrs by microdilution broth method. The series is classed as functional, organism-based. As to conditions: time 24-48 hrs. The method, boiled down: as §4
Series [9] relates to Mycobacterium tuberculosis. The experiment in a line: Antimycobacterial activity against MDR clinical isolate Mycobacterium tuberculosis PRAHA 4 assessed as inhibition of mycobacterial growth measured after 14 to 21 days of incubation by Sulas semisynthetic medium based assay. As to conditions: time 14-21 day. The format is functional. The method in brief:
as §2

In series [10] the test system is Mycobacterium tuberculosis. The experiment in a line: Antimycobacterial activity against XDR clinical isolate Mycobacterium tuberculosis 8666/2010 assessed as inhibition of mycobacterial growth measured after 14 to 21 days of incubation by Sulas semisynthetic medium based assay. Particulars: time 14-21 day. The series is classed as functional. The method, boiled down: as §2

Series [11] has as its system Staphylococcus epidermidis. Put plainly: Antibacterial activity against Staphylococcus epidermidis C1936 assessed as inhibition of bacterial growth incubated for 24 to 48 hrs by microdilution broth method. The series is classed as functional, organism-based. Particulars: time 24-48 hrs. The method, boiled down: as §4
Series [12] deals with Mycobacterium tuberculosis. Put plainly: Antimycobacterial activity against XDR clinical isolate Mycobacterium tuberculosis PRAHA 4 assessed as inhibition of mycobacterial growth measured after 14 to 21 days of incubation by Sulas semisynthetic medium based assay. As to conditions: time 14-21 day. The series is classed as functional. The method, boiled down:
as §2

The subject of another series is Enterococcus faecium. The experiment in a line: Antibacterial activity against vancomycin-resistant Enterococcus faecium assessed as inhibition of bacterial growth incubated for 24 to 48 hrs by microdilution broth method. The format is functional, organism-based. As to conditions: time 24-48 hrs. The method, boiled down:
as §3

The subject of series [13] is Mycobacterium tuberculosis. The experiment in a line: Antimycobacterial activity against XDR clinical isolate Mycobacterium tuberculosis 7357/1998 assessed as inhibition of mycobacterial growth measured after 14 to 21 days of incubation by Sulas semisynthetic medium based assay. The series is classed as functional. Particulars: time 14-21 day. The method in brief: as §2

Series [14] concerns Mycobacterium tuberculosis. The experiment in a line: Antimycobacterial activity against MDR clinical isolate Mycobacterium tuberculosis 9449/2007 assessed as inhibition of mycobacterial growth measured after 14 to 21 days of incubation by Sulas semisynthetic medium based assay. The series is classed as functional. Particulars: time 14-21 day. The method in brief: as §2
The nature of series [15]: Intrinsic clearance in human liver microsomes at 3 uM incubated for 5 to 45 min in presence of NADPH by LC-MS analysis. The series is classed as ADME, Microsome. Particulars: time 5-45 min, read-out: CLH. (In general: Microsomes from liver hold many membrane-bound enzymes, among them those of drug oxidation.)

Values after ≈ are worked out from the molar mass of the structure shown. Active and inactive are the calls of the source. The calls are words filed in the database; no cut-off is given here.

By MIC99 is commonly meant an inhibitory concentration at the 99% level, which refers to growth in some studies and to a panel of isolates in others. As usually defined, the IC50 is the concentration needed to halve the response being measured. In the case of `COc1nc(N2CCOCC2)nc2ncn(Cc3ccc4ccccc4c3)c12`, the viability at 50 µM was determined as 66.4% in the series on HepG2 [1] and 92.6% in the series with H9c2. The MIC99 in series [2] worked out at 16 µM (≈ 6.01 µg/mL); in [4] it was 4 µM (≈ 1.5 µg/mL); in [5] it was 16 µM (≈ 6.01 µg/mL); in [6], 16 µM (≈ 6.01 µg/mL); in [7], 16 µM (≈ 6.01 µg/mL); in [9], 8 µM (≈ 3 µg/mL). Further, the MIC99 in series [10] stood at 8 µM (≈ 3 µg/mL); in [12], 16 µM (≈ 6.01 µg/mL); in [13], 16 µM (≈ 6.01 µg/mL); in series [14], 8 µM (≈ 3 µg/mL). Moreover, the IC50 is > 50 µM in the series on HepG2 [3] and 64.3 µM in the series on HepG2 [8]. The outcome (in the series with Pseudomonas aeruginosa; with Staphylococcus aureus; with Klebsiella pneumoniae; in series [11]; in the series with Enterococcus faecium) was inactive.

For `O=c1[nH]c(N2CCCCC2)nc2ncn(Cc3ccc4ccccc4c3)c12`, the viability at 50 µM with HepG2 [1] came out at 42.2%; with H9c2, 79.4%. For the same molecule, the MIC99 in series [2] came out at 16 µM (≈ 5.75 µg/mL); in series [4], 4 µM (≈ 1.44 µg/mL); in [5], 16 µM (≈ 5.75 µg/mL); in [6], 16 µM (≈ 5.75 µg/mL); in series [7] it was 16 µM (≈ 5.75 µg/mL); in series [9] it was 8 µM (≈ 2.88 µg/mL). The MIC99 is 8 µM (≈ 2.88 µg/mL) in series [10], 16 µM (≈ 5.75 µg/mL) in [12], 16 µM (≈ 5.75 µg/mL) in [13] and 8 µM (≈ 2.88 µg/mL) in series [14]. Also, the 50% inhibitory concentration (IC50) is 54.8 µM in the series with HepG2 [3] and 87.2 µM in the series with HepG2 [8]. Moreover, the result (with Pseudomonas aeruginosa; in the series on Staphylococcus aureus; with Klebsiella pneumoniae; in [11]; in the series on Enterococcus faecium) was inactive. Besides, in [15], the microsomal CLint at 3 µM is 77.9 µL/min/mg.

Take `O=c1[nH]c(N2CCSCC2)nc2ncn(Cc3ccc4ccccc4c3)c12`: the viability at 50 µM in the series with HepG2 [1] was determined as 72.9%; in the series with H9c2, 97.1%. Further, the MIC99 in series [2] was determined as 16 µM (≈ 6.04 µg/mL); in [4] it was 4 µM (≈ 1.51 µg/mL); in series [5] it was 16 µM (≈ 6.04 µg/mL); in series [6] it was 16 µM (≈ 6.04 µg/mL); in series [7], 16 µM (≈ 6.04 µg/mL); in series [9] it was 8 µM (≈ 3.02 µg/mL). For the same molecule, the MIC99 worked out at 8 µM (≈ 3.02 µg/mL) in [10], 16 µM (≈ 6.04 µg/mL) in [12], 16 µM (≈ 6.04 µg/mL) in [13] and 8 µM (≈ 3.02 µg/mL) in series [14]. Also, the results for the IC50 in the series with HepG2 [3] and with HepG2 [8] were > 50 µM and > 32 µM, respectively. Moreover, the result (in the series on Pseudomonas aeruginosa; with Staphylococcus aureus; in the series on Klebsiella pneumoniae; in series [11]; in the series with Enterococcus faecium) was inactive. Also, the microsomal CLint at 3 µM in series [15] turned out to be 127 µL/min/mg.

On to `c1ccc(CNc2nc(N3CCOCC3)nc3ncn(Cc4ccc5ccccc5c4)c23)cc1`, for which the MIC99 in series [2], in series [4], in series [5], in series [6], in series [7] and in series [9] was 4 µM (≈ 1.8 µg/mL) throughout. Besides, the MIC99 in [10], in series [12], in series [13] and in [14] was 4 µM (≈ 1.8 µg/mL) each time. The result (in the series on Pseudomonas aeruginosa; in the series with Staphylococcus aureus; with Klebsiella pneumoniae; in [11]; in the series on Enterococcus faecium) was inactive. In the series with HepG2 [8], this molecule came in with a half-maximal inhibitory concentration (IC50) of 33.8 µM. In addition, in [15], the microsomal CLint at 3 µM was determined as 72.1 µL/min/mg.

The values above are taken from ChEMBL document CHEMBL5620421, “2,6-Disubstituted 7-(naphthalen-2-ylmethyl)-7H-purines as a new class of potent antitubercular agents inhibiting DprE1” (Eur J Med Chem, 2023).
